Results on 24 molecules are retold here after ChEMBL document CHEMBL1152562, “Design, synthesis and evaluation of flavonoid derivatives as potent AChE inhibitors” (Bioorg Med Chem, 2009).

The target in one experiment is T1, Acetylcholinesterase (Rattus norvegicus, UniProt P37136).
T1 sequence (P37136 whole entry): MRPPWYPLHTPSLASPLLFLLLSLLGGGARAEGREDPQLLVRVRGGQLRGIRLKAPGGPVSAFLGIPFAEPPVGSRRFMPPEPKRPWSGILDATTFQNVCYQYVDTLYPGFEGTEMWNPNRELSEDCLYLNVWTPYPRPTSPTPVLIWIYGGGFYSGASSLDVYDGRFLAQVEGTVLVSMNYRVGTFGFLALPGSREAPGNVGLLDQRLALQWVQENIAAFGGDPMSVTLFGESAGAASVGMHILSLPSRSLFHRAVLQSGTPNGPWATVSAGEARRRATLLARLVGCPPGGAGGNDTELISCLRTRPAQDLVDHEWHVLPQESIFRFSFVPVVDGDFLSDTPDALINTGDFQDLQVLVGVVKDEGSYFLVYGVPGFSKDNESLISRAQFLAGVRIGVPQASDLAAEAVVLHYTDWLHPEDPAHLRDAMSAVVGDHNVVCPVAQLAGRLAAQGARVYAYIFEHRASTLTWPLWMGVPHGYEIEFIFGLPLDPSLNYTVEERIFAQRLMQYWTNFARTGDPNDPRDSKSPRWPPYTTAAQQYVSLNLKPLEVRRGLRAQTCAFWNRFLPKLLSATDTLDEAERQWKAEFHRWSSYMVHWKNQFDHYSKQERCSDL
The experiment can be described thus: Inhibition of AChE in rat cortex after 15 mins by modified Ellman's method. In general terms: DTNB colorimetry detects thiols as they appear.

The target of a further experiment is Butyrylcholinesterase (Rattus norvegicus, UniProt Q9JKC1). The experiment in a line: Inhibition of BChE in rat serum after 15 mins by modified Ellman's method. It is filed as cell-free. In short, it runs like this:
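Enzyme source was rat serum. Substrate butyrylthiocholine iodide 0.4 mmol/L in sodium phosphate buffer ([…]). Serum was incubated with the test compound at several concentrations at 37 °C for 15 min. Activity was read spectrophotometrically by a modified Ellman method, with IC50 derived from the concentration series.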

Sequence of Butyrylcholinesterase (Q9JKC1 whole entry): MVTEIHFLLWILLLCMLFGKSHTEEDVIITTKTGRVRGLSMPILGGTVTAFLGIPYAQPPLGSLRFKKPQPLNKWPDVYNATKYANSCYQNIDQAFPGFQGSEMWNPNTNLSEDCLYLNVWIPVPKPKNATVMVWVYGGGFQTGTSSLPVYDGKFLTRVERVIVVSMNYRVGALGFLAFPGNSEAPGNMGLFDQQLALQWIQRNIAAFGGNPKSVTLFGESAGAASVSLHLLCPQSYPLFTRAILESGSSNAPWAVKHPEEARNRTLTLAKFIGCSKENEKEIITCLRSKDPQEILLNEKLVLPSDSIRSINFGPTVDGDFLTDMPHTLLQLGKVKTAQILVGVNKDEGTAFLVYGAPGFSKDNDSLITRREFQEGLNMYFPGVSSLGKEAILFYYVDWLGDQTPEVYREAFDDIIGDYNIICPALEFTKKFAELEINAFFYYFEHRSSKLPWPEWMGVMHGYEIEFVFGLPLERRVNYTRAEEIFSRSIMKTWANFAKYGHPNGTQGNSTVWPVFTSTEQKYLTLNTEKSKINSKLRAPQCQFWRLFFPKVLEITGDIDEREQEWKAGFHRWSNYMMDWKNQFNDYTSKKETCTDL

Regarding `COc1cc2oc(-c3ccc(CN4CCCC4)cc3)cc(=O)c2cc1OC`, the figures for the concentration for half-maximal inhibition (IC50) on Acetylcholinesterase and against Butyrylcholinesterase were 0.055 µM and 89.7 µM, respectively.

For the molecule `CCN(C)Cc1ccc(/C=C/C(=O)c2cc(OC)c(OC)cc2O)cc1`, the results for the IC50 against Acetylcholinesterase and against Butyrylcholinesterase were 0.126 µM and above 100 µM, respectively.

`CCN(CC)Cc1ccc(/C=C/C(=O)c2cc(OC)c(OC)cc2O)cc1`: the IC50 was 0.103 µM against Acetylcholinesterase and above 100 µM at Butyrylcholinesterase.

For the molecule `CCN(CC)Cc1cccc(/C=C/C(=O)c2cc(OC)c(OC)cc2O)c1`, the IC50 against Acetylcholinesterase was 1.61 µM; on Butyrylcholinesterase, above 100 µM.

Turning to `COc1cc(O)c(C(=O)/C=C/c2ccc(CN3CCCC3)cc2)cc1OC`, the half-maximal inhibitory concentration (IC50) at Acetylcholinesterase is 0.037 µM; against Butyrylcholinesterase, above 100 µM.

Take `COc1cc(O)c(C(=O)/C=C/c2cccc(CN3CCCC3)c2)cc1OC`: the half-maximal inhibitory concentration (IC50) at Acetylcholinesterase came out at 0.047 µM; at Butyrylcholinesterase it was 77.3 µM.

Consider `COc1cc(O)c(C(=O)/C=C/c2ccc(CN3CCCCC3)cc2)cc1OC`, for which the half-maximal inhibitory concentration (IC50) at Acetylcholinesterase was 0.122 µM; at Butyrylcholinesterase, above 100 µM.

As for `CCN(C)Cc1ccc(-c2cc(=O)c3cc(OC)c(OC)cc3o2)cc1`, the IC50 against Acetylcholinesterase was 0.336 µM; against Butyrylcholinesterase it was above 100 µM.

Consider `CCN(CC)Cc1ccc(-c2cc(=O)c3cc(OC)c(OC)cc3o2)cc1`, for which the figures for the IC50 against Acetylcholinesterase and against Butyrylcholinesterase were 0.639 µM and 64.6 µM, respectively.

Turning to `CCN(CC)Cc1cccc(-c2cc(=O)c3cc(OC)c(OC)cc3o2)c1`, the 50% inhibitory concentration (IC50) against Acetylcholinesterase was 5.99 µM; on Butyrylcholinesterase, above 100 µM.

As to `COc1cc2oc(-c3cccc(CN4CCCC4)c3)cc(=O)c2cc1OC`, the figures for the IC50 at Acetylcholinesterase and against Butyrylcholinesterase were 0.704 µM and above 100 µM, respectively.

In the case of `COc1cc2oc(-c3ccc(CN4CCCCC4)cc3)cc(=O)c2cc1OC`, the half-inhibitory concentration (IC50) at Acetylcholinesterase was 0.034 µM; at Butyrylcholinesterase it was 75.2 µM.

Consider `CCN(C)Cc1ccc(C2CC(=O)c3cc(OC)c(OC)cc3O2)cc1` (stereo not drawn), for which the IC50 against Acetylcholinesterase is 4.67 µM; on Butyrylcholinesterase, above 100 µM.

As for `CCN(CC)Cc1ccc(C2CC(=O)c3cc(OC)c(OC)cc3O2)cc1` (stereo not drawn), the IC50 on Acetylcholinesterase is 4.97 µM; against Butyrylcholinesterase it was above 100 µM.

As for `CCN(CC)Cc1cccc(C2CC(=O)c3cc(OC)c(OC)cc3O2)c1` (stereo not drawn), the 50% inhibitory concentration (IC50) at Acetylcholinesterase is 172 µM; against Butyrylcholinesterase, above 100 µM.

Take `COc1cc2c(cc1OC)C(=O)CC(c1ccc(CN3CCCC3)cc1)O2` (stereo not drawn): the IC50 against Acetylcholinesterase came out at 1.24 µM; against Butyrylcholinesterase, 68.2 µM.

As to `COc1cc2c(cc1OC)C(=O)CC(c1cccc(CN3CCCC3)c1)O2` (stereo not drawn), the values for the IC50 against Acetylcholinesterase and against Butyrylcholinesterase were 5.36 µM and above 100 µM, respectively.

For `COc1cc2c(cc1OC)C(=O)CC(c1ccc(CN3CCCCC3)cc1)O2` (stereo not drawn), the IC50 is 0.248 µM against Acetylcholinesterase and 48 µM at Butyrylcholinesterase.

With `CCN(C)Cc1ccc(-c2coc3cc(OC)c(OC)cc3c2=O)cc1`, the results for the 50% inhibitory concentration (IC50) against Acetylcholinesterase and against Butyrylcholinesterase were 0.171 µM and 61 µM, respectively.

Regarding `CCN(CC)Cc1ccc(-c2coc3cc(OC)c(OC)cc3c2=O)cc1`, the half-inhibitory concentration (IC50) on Acetylcholinesterase was 0.599 µM; at Butyrylcholinesterase, above 100 µM.

As for `CCN(CC)Cc1cccc(-c2coc3cc(OC)c(OC)cc3c2=O)c1`, the IC50 is 0.56 µM against Acetylcholinesterase and above 100 µM against Butyrylcholinesterase.

For `COc1cc2occ(-c3ccc(CN4CCCC4)cc3)c(=O)c2cc1OC`, the IC50 came to 0.004 µM against Acetylcholinesterase and 18.3 µM against Butyrylcholinesterase.

With `COc1cc2occ(-c3cccc(CN4CCCC4)c3)c(=O)c2cc1OC`, the IC50 was 0.07 µM on Acetylcholinesterase and above 100 µM against Butyrylcholinesterase.

`COc1cc2occ(-c3ccc(CN4CCCCC4)cc3)c(=O)c2cc1OC`: the half-maximal inhibitory concentration (IC50) was 0.068 µM against Acetylcholinesterase and above 100 µM against Butyrylcholinesterase.

As usually defined, the IC50 is the concentration that inhibits the measured activity by half.
